Test results as given in ChEMBL document CHEMBL1152869, “An inhibitor of FtsZ with potent and selective anti-staphylococcal activity” (Science, 2008).
Converted amounts (≈) assume the structure as drawn. The source made the active and inactive calls. The rule behind the calls is not given here.

Columns and labels:
Bacillus subtilis [1] = assay: Antibacterial activity against Bacillus subtilis bearing FtsZ V307R mutant by broth microdilution method; assay type: functional
Bacillus subtilis [2] = assay: Antibacterial activity against Bacillus subtilis bearing FtsZ A47P mutant by broth microdilution method; assay type: functional
Staphylococcus aureus [3] = assay: Antibacterial activity against Staphylococcus aureus by broth microdilution method; assay type: functional
Bacillus subtilis [4] = assay: Antibacterial activity against Bacillus subtilis bearing FtsZ V307H mutant by broth microdilution method; assay type: functional
Bacillus subtilis [5] = assay: Antibacterial activity against Bacillus subtilis by broth microdilution method; assay type: functional
Bacillus subtilis [6] = assay: Antibacterial activity against Bacillus subtilis bearing FtsZ G196A mutant by broth microdilution method; assay type: functional
Bos taurus [7] = species: Bos taurus; assay: Enhancement of bovine brain tubulin polymerization at 25 uM
Bacillus subtilis [8] = assay: Inhibition of cell division in Bacillus subtilis 168 at 50 uM by phase contrast microscopy; assay type: functional, organism-based; conditions: subsp. subtilis str. 168
Bos taurus [9] = species: Bos taurus; assay: Enhancement of bovine brain tubulin polymerization at 64 ug/ml
Staphylococcus aureus [10] = assay: Bactericidal activity against Staphylococcus aureus ATCC 29213 assessed as logarithmic reduction in viable cell numbers at >= MIC after 24 hrs; assay type: functional
Staphylococcus warneri = assay: Antibacterial activity against Staphylococcus warneri by broth microdilution method; assay type: functional
Staphylococcus aureus [11] = assay: Antibacterial activity against Staphylococcus aureus Smith ATCC 19636 in sc dosed CD1 mouse septicemia model assessed as survival after 7 days; assay type: functional
Outline: (§1)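 At 1 h post-infection they received a single SC or IV dose of 3, 10 or 30 mg/kg. Controls were vehicle only and vancomycin 3 mg/kg by the same route. Mortality was recorded daily for 7 days, and ED50 was derived from dose-dependent survival.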

Staphylococcus aureus [12] = assay: Inhibition of cell division in Staphylococcus aureus ATCC 29213 assessed as enlargement of cells at 2 ug/ml within 2 hrs by phase contrast microscopy; assay type: functional, organism-based
Outline: (§2)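 S. aureus ATCC 29213 cells grown with or without compound at 2 μg/ml; cell morphology examined by phase-contrast microscopy.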

Staphylococcus aureus [13] = assay: Antibacterial activity against Staphylococcus aureus bearing FtsZ V214F mutant by broth microdilution method; assay type: functional
[14] = tested on: Staphylococcus saprophyticus; assay: Antibacterial activity against Staphylococcus saprophyticus by broth microdilution method; assay type: functional
Staphylococcus aureus [15] = assay: Antibacterial activity against Staphylococcus aureus bearing FtsZ R191P mutant by broth microdilution method; assay type: functional
Streptococcus pneumoniae = assay: Antibacterial activity against Streptococcus pneumoniae by broth microdilution method; assay type: functional
Staphylococcus hominis = assay: Antibacterial activity against Staphylococcus hominis by broth microdilution method; assay type: functional
Bos taurus [16] = species: Bos taurus; assay: Inhibition of bovine brain tubulin polymerization at 64 ug/ml
HepG2 = assay: Cytotoxicity against human HepG2 cells; assay type: cell-based
Saccharomyces cerevisiae = assay: Antifungal activity against Saccharomyces cerevisiae by broth microdilution method; assay type: functional
[17] = target: T1, Cell division protein FtsZ (Staphylococcus aureus) (UniProt P0A031); assay: (§3) Inhibition of Staphylococcus aureus FtsZ GTPase activity
T1 sequence (whole entry): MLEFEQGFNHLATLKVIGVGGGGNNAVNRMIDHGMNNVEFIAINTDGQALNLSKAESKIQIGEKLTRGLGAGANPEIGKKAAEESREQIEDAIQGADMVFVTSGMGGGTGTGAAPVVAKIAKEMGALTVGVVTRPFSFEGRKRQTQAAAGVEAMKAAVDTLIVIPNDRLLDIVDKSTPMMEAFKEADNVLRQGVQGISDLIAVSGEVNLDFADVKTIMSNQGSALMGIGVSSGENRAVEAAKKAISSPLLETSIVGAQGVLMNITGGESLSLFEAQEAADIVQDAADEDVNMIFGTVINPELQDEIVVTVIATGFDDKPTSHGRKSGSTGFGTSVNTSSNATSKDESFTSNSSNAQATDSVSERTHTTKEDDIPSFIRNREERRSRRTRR
Outline: (§4)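 S. aureus FtsZ cloned, overexpressed and purified; in vitro GTPase activity measured across a compound concentration series; IC50 derived from concentration-dependent inhibition.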

[18] = target: T2, Cell division protein FtsZ (Staphylococcus aureus, UniProt P0A031); assay: as §3; outline: as §4
T2 sequence (P0A031 whole entry): T1 sequence (whole entry)

Pseudomonas aeruginosa = assay: Antibacterial activity against Pseudomonas aeruginosa by broth microdilution method; assay type: functional
Staphylococcus aureus [19] = assay: Antibacterial activity against multidrug-resistant Staphylococcus aureus by broth microdilution method; assay type: functional
Staphylococcus aureus [20] = assay: Antibacterial activity against Staphylococcus aureus Smith ATCC 19636 in ip dosed CD1 mouse septicemia model assessed as survival administered 1 hr postinfection measured after 7 days; assay type: functional
Staphylococcus aureus [21] = assay: Bactericidal activity against Staphylococcus aureus ATCC 29213 assessed as reduction in cell viability at 2 ug/ml within 24 hrs by serial dilution method
Staphylococcus aureus [22] = assay: Antibacterial activity against Staphylococcus aureus bearing FtsZ N263K mutant by broth microdilution method; assay type: functional
Staphylococcus aureus [23] = assay: Antibacterial activity against Staphylococcus aureus bearing FtsZ G196A mutant by broth microdilution method; assay type: functional
Staphylococcus aureus [24] = assay: Antibacterial activity against methicillin-resistant Staphylococcus aureus by broth microdilution method; assay type: functional
Staphylococcus aureus [25] = assay: Antibacterial activity against Staphylococcus aureus bearing FtsZ G193D mutant by broth microdilution method; assay type: functional
Staphylococcus aureus [26] = assay: Antibacterial activity against Staphylococcus aureus Smith ATCC 19636 in iv dosed CD1 mouse septicemia model assessed as survival after 7 days; assay type: functional; outline: as §1
[27] = tested on: Staphylococcus haemolyticus; assay: Antibacterial activity against Staphylococcus haemolyticus by broth microdilution method; assay type: functional
Staphylococcus aureus [28] = assay: Antibacterial activity against Staphylococcus aureus Smith ATCC 19636 in CD1 mouse septicemia model assessed as survival at 30 mg/kg, iv after 7 days relative to control; assay type: functional; conditions: 168 h; outline: as §1
[29] = tested on: Staphylococcus epidermidis; assay: Antibacterial activity against Staphylococcus epidermidis by broth microdilution method; assay type: functional
Staphylococcus aureus [30] = assay: Inhibition of cell division in Staphylococcus aureus ATCC 29213 assessed as enlargement of cells at 2 ug/ml by phase contrast microscopy; assay type: functional, organism-based; outline: as §2
[31] = target: T3, Cell division protein FtsZ (Bacillus subtilis (strain 168)) (UniProt P17865); assay: Inhibition of GFP-FtsZ localization in Bacillus subtilis 2020 assessed as protein mislocalization to assemble into cytokinetic ring at 8 ug/ml by florescence microscopy
T3 sequence (whole entry): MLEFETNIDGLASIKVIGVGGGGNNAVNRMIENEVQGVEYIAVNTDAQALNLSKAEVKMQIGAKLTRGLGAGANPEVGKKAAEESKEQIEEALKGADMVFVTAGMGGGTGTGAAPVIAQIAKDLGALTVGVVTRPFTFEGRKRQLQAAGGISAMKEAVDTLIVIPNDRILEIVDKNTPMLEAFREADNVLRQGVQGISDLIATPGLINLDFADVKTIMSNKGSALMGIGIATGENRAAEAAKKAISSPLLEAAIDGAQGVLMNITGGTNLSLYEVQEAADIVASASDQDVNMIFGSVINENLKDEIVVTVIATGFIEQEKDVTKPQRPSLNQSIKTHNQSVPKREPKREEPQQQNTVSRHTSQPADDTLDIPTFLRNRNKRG
Outline: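 B. subtilis 2020 carrying gfp-ftsZ cultured with or without compound at 8 μg/ml; FtsZ localization visualized by fluorescence microscopy.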

Staphylococcus aureus [32] = assay: Antibacterial activity against Staphylococcus aureus Smith ATCC 19636 in CD1 mouse septicemia model assessed as survival at 30 mg/kg, sc after 7 days relative to control; assay type: functional; conditions: 168 h, route subcutaneous; outline: as §1
Escherichia coli = assay: Antibacterial activity against Escherichia coli by broth microdilution method; assay type: functional
Bacillus subtilis [33] = assay: Inhibition of cell division in Bacillus subtilis 168 assessed as elongation of cells at 2 ug/ml by phase contrast microscopy; assay type: functional, organism-based; conditions: subsp. subtilis str. 168
Outline: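 B. subtilis 168 cells grown with or without compound at 2 μg/ml; cell morphology examined by phase-contrast microscopy.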

Haemophilus influenzae = assay: Antibacterial activity against Haemophilus influenzae by broth microdilution method; assay type: functional
Staphylococcus aureus [34] = assay: Antibacterial activity against Staphylococcus aureus bearing FtsZ G266S mutant by broth microdilution method; assay type: functional
[35] = tested on: Staphylococcus lugdunensis; assay: Antibacterial activity against Staphylococcus lugdunensis by broth microdilution method; assay type: functional
Enterococcus faecalis = assay: Antibacterial activity against Enterococcus faecalis by broth microdilution method; assay type: functional

With COc1cccc(C(N)=O)c1 the MIC (Bacillus subtilis [1]) was greater than 8190 µg/mL, the MIC (Bacillus subtilis [2]) was greater than 8190 µg/mL and the MIC (Staphylococcus aureus [3]) was 2050 µg/mL (≈ 13500 µM). For the same compound, the MIC (Bacillus subtilis [4]) was 4100 µg/mL (≈ 27100 µM), the MIC (Bacillus subtilis [5]) was 2050 µg/mL (≈ 13500 µM) and the MIC (Bacillus subtilis [6]) was 1020 µg/mL (≈ 6770 µM).
In the case of CC(=O)O[C@H]1C(=O)[C@@]2(C)[C@H]([C@H](OC(=O)c3ccccc3)[C@]3(O)C[C@H](OC(=O)[C@H](O)[C@@H](NC(=O)c4ccccc4)c4ccccc4)C(C)=C1C3(C)C)[C@]1(OC(C)=O)CO[C@@H]1C[C@@H]2O, the Activity (Bos taurus [7]) is reported as “Active” and the Activity (Bacillus subtilis [8]) is reported as “inactive”.
NC(=O)c1c(F)ccc(OCc2nc3cc(Cl)cnc3s2)c1F was tested, and the Activity (Bos taurus [9]) was “inactive”, the Activity (Staphylococcus aureus [10]) was greater than 3 and the MIC (Staphylococcus warneri) was 1 µg/mL (≈ 2.81 µM). The MIC (Bacillus subtilis [1]) was 8 µg/mL (≈ 22.5 µM), the Activity (Staphylococcus aureus [11]) was “Dose-dependent effect” and the ED50 (Staphylococcus aureus [11]; 168 h) was 7.3 mg/kg. The MIC (Bacillus subtilis [2]) was 1 µg/mL (≈ 2.81 µM), the Activity (Staphylococcus aureus [12]) was “Active” and the MIC (Staphylococcus aureus [13]) was greater than 512 µg/mL. The MIC [14] was 1 µg/mL (≈ 2.81 µM), the MIC (Staphylococcus aureus [15]) was greater than 512 µg/mL and the MIC (Streptococcus pneumoniae) was greater than 64 µg/mL. The MIC (Staphylococcus hominis) was 1 µg/mL (≈ 2.81 µM), the Activity (Bos taurus [16]) was “inactive” and the IC50 (HepG2) was greater than 64 µg/mL. The MIC (Saccharomyces cerevisiae) was greater than 64 µg/mL, the Activity [17] was “Dose-dependent effect” and the IC50 [18] was 155 nM. For the same compound, the MIC (Pseudomonas aeruginosa) was greater than 64 µg/mL, the MIC (Staphylococcus aureus [19]) was 1 µg/mL (≈ 2.81 µM) and the ED50 (Staphylococcus aureus [20]) was 3.1 mg/kg. The Activity (Staphylococcus aureus [21]) was “Active”, the MIC (Staphylococcus aureus [22]) was greater than 512 µg/mL and the MIC (Staphylococcus aureus [23]) was greater than 512 µg/mL. For the same compound, the MIC (Staphylococcus aureus [24]) was 1 µg/mL (≈ 2.81 µM), the MIC (Staphylococcus aureus [25]) was greater than 512 µg/mL and the MIC (Staphylococcus aureus [3]) was 1 µg/mL (≈ 2.81 µM). For the same compound, the MIC (Bacillus subtilis [4]) was 2 µg/mL (≈ 5.62 µM), the Activity (Staphylococcus aureus [26]) was “Dose-dependent effect” and the ED50 (Staphylococcus aureus [26]; 168 h) was 10.2 mg/kg. It also gave an MIC [27] of 0.5 µg/mL (≈ 1.41 µM), a survival at 30 mg/kg (Staphylococcus aureus [28]) of 100% and an MIC [29] of 1 µg/mL (≈ 2.81 µM). For the same compound, the Activity (Staphylococcus aureus [30]) was “Active”, the Activity [31] was “Active” and the survival at 30 mg/kg (Staphylococcus aureus [32]) was 100%. The MIC (Bacillus subtilis [5]) was 0.5 µg/mL (≈ 1.41 µM), the MIC (Escherichia coli) was greater than 64 µg/mL and the MIC (Bacillus subtilis [6]) was greater than 64 µg/mL. The Activity (Bacillus subtilis [33]) was “Active”, the MIC (Haemophilus influenzae) was greater than 64 µg/mL and the MIC (Staphylococcus aureus [34]) was greater than 512 µg/mL. The MIC [35] was 1 µg/mL (≈ 2.81 µM) and the MIC (Enterococcus faecalis) was greater than 64 µg/mL.
